Values after ≈ are worked out from the molar mass of the structure shown.
Experiments:
Assay type in all cases: functional
Candida albicans [1] = experiment: Antifungal activity against Candida albicans ATCC 90028 after 48 hrs by CLSI broth microdilution method; details: ATCC 90028, 48 h
Summary of the method: (§1)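 Yeast CLSI broth microdilution (M27-A3). Compounds dissolved in DMSO at 100× the top test concentration, then diluted as serial two-fold dilutions in RPMI 1640 to final 0.125–64. Inoculum was 1.0–1.5 × 10^3 cells mL−1, incubated at 35 °C and read for growth at 48 h. MIC is the lowest concentration giving ≥50% growth inhibition versus growth control. Reported as the median of five replicates and as the geometric mean.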

Candida albicans [2] = experiment: Antifungal activity against Candida albicans ATCC 20891 after 48 hrs by CLSI broth microdilution method; details: ATCC 20891, 48 h; summary of the method: as §1
Candida albicans [3] = experiment: Antifungal activity against Candida albicans PMC 1011 after 48 hrs by CLSI broth microdilution method; details: PMC 1011, 48 h; summary of the method: as §1
Pichia kudriavzevii [4] = experiment: Antifungal activity against Candida krusei DSM 6128 after 48 hrs by CLSI broth microdilution method; details: DSM 6128, 48 h; summary of the method: as §1
Pichia kudriavzevii [5] = experiment: Antifungal activity against Candida krusei PMC 0613 after 48 hrs by CLSI broth microdilution method; details: PMC 0613, 48 h; summary of the method: as §1
Candida tropicalis [6] = experiment: Antifungal activity against Candida tropicalis PMC 0910 after 48 hrs by CLSI broth microdilution method; details: PMC 0910, 48 h; summary of the method: as §1
Candida tropicalis [7] = experiment: Antifungal activity against Candida tropicalis DSM 11953 after 48 hrs by CLSI broth microdilution method; details: DSM 11953, 48 h; summary of the method: as §1
Candida parapsilosis [8] = experiment: Antifungal activity against Candida parapsilosis DSM 11224 after 48 hrs by CLSI broth microdilution method; details: Lodderomyces parapsilosis, DSM 11224, 48 h; summary of the method: as §1
Candida parapsilosis [9] = experiment: Antifungal activity against Candida parapsilosis ATCC 22019 after 48 hrs by CLSI broth microdilution method; details: Lodderomyces parapsilosis, ATCC 22019, 48 h; summary of the method: as §1
Nakaseomyces glabratus [10] = experiment: Antifungal activity against Candida glabrata PMC 0805 after 48 hrs by CLSI broth microdilution method; details: PMC 0805, 48 h; summary of the method: as §1
Nakaseomyces glabratus [11] = experiment: Antifungal activity against Candida glabrata PMC 0807 after 48 hrs by CLSI broth microdilution method; details: PMC 0807, 48 h; summary of the method: as §1
Cryptococcus neoformans [12] = experiment: Antifungal activity against Cryptococcus neoformans PMC 2123 after 72 hrs by CLSI broth microdilution method; details: PMC 2123, 72 h
Summary of the method: (§2)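 Cryptococcus neoformans tested by CLSI broth microdilution in RPMI 1640, with serial two-fold dilutions from DMSO stocks at 100× the top concentration, final 0.125–64. Inoculum was 1.0–1.5 × 10^3 cells mL−1 at 35 °C, with growth read at 72 h. MIC is the lowest concentration with ≥50% growth inhibition versus control. Median of five replicates, plus geometric mean.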

Cryptococcus neoformans [13] = experiment: Antifungal activity against Cryptococcus neoformans PMC 2136 after 72 hrs by CLSI broth microdilution method; details: PMC 2136, 72 h; summary of the method: as §2
Cryptococcus neoformans [14] = experiment: Antifungal activity against Cryptococcus neoformans PMC 2115 after 72 hrs by CLSI broth microdilution method; details: PMC 2115, 72 h; summary of the method: as §2
Cryptococcus neoformans [15] = experiment: Antifungal activity against Cryptococcus neoformans PMC 2103 after 72 hrs by CLSI broth microdilution method; details: PMC 2103, 72 h; summary of the method: as §2
Cryptococcus neoformans [16] = experiment: Antifungal activity against Cryptococcus neoformans PMC 2107 after 72 hrs by CLSI broth microdilution method; details: PMC 2107, 72 h; summary of the method: as §2
Cryptococcus neoformans [17] = experiment: Antifungal activity against Cryptococcus neoformans PMC 2102 after 72 hrs by CLSI broth microdilution method; details: PMC 2102, 72 h; summary of the method: as §2
Cryptococcus neoformans [18] = experiment: Antifungal activity against Cryptococcus neoformans DSM 11959 after 72 hrs by CLSI broth microdilution method; details: DSM 11959, 72 h; summary of the method: as §2
Cryptococcus neoformans [19] = experiment: Antifungal activity against Cryptococcus neoformans PMC 2111 after 72 hrs by CLSI broth microdilution method; details: PMC 2111, 72 h; summary of the method: as §2
[20] = system: Trichophyton mentagrophytes; experiment: Antifungal activity against Trichophyton mentagrophytes DSM 4870 after 72 hrs by CLSI broth microdilution method; details: DSM 4870, 72 h
Summary of the method: (§3)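 Dermatophytes tested by CLSI broth microdilution for filamentous fungi (M38-A2). Serial two-fold dilutions of DMSO-dissolved compound in RPMI 1640, final 0.125–64. Inoculum was 0.4–5 × 10^4 CFU mL−1, incubated at 35 °C and read at 72 h. MIC80 is the lowest concentration giving ≥80% growth inhibition versus growth control. Median of five replicates, plus geometric mean.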

[21] = system: Trichophyton mentagrophytes; experiment: Antifungal activity against Trichophyton mentagrophytes PMC 6515 after 72 hrs by CLSI broth microdilution method; details: PMC 6515, 72 h; summary of the method: as §3
[22] = system: Trichophyton mentagrophytes; experiment: Antifungal activity against Trichophyton mentagrophytes PMC 6531 after 72 hrs by CLSI broth microdilution method; details: PMC 6531, 72 h; summary of the method: as §3
[23] = system: Trichophyton mentagrophytes; experiment: Antifungal activity against Trichophyton mentagrophytes PMC 6509 after 72 hrs by CLSI broth microdilution method; details: PMC 6509, 72 h; summary of the method: as §3
[24] = system: Trichophyton mentagrophytes; experiment: Antifungal activity against Trichophyton mentagrophytes PMC 6503 after 72 hrs by CLSI broth microdilution method; details: PMC 6503, 72 h; summary of the method: as §3
[25] = system: Trichophyton mentagrophytes; experiment: Antifungal activity against Trichophyton mentagrophytes PMC 6552 after 72 hrs by CLSI broth microdilution method; details: PMC 6552, 72 h; summary of the method: as §3
Nannizzia gypsea [26] = experiment: Antifungal activity against Microsporum gypseum PMC 7303 after 72 hrs by CLSI broth microdilution method; details: PMC 7303, 72 h; summary of the method: as §3
Nannizzia gypsea [27] = experiment: Antifungal activity against Microsporum gypseum PMC 7331 after 72 hrs by CLSI broth microdilution method; details: PMC 7331, 72 h; summary of the method: as §3
Nannizzia gypsea [28] = experiment: Antifungal activity against Microsporum gypseum DSM 3824 after 72 hrs by CLSI broth microdilution method; details: DSM 3824, 72 h; summary of the method: as §3
Candida albicans [29] = experiment: Antifungal activity against Candida albicans PMC 1040R after 48 hrs by CLSI broth microdilution method; summary of the method: as §1
Candida albicans [30] = experiment: Antifungal activity against Candida albicans PMC 1041R after 48 hrs by CLSI broth microdilution method; summary of the method: as §1
Nakaseomyces glabratus [31] = experiment: Antifungal activity against Candida glabrata PMC 0850R after 48 hrs by CLSI broth microdilution method; summary of the method: as §1
Nakaseomyces glabratus [32] = experiment: Antifungal activity against Candida glabrata PMC 0851R after 48 hrs by CLSI broth microdilution method; summary of the method: as §1
Nakaseomyces glabratus [33] = experiment: Antifungal activity against Candida glabrata PMC 0852R after 48 hrs by CLSI broth microdilution method; summary of the method: as §1
Nakaseomyces glabratus [34] = experiment: Antifungal activity against Candida glabrata PMC 0853R after 48 hrs by CLSI broth microdilution method; summary of the method: as §1
Candida albicans [35] = experiment: Antifungal activity against Candida albicans PMC 1042R after 48 hrs by CLSI broth microdilution method; summary of the method: as §1
Candida albicans [36] = experiment: Antifungal activity against Candida albicans ATCC 24433 after 48 hrs by CLSI broth microdilution method; details: ATCC 24433, 48 h; summary of the method: as §1
Candida albicans [37] = experiment: Antifungal activity against Candida albicans ATCC 3153 after 48 hrs by CLSI broth microdilution method; details: ATCC 3153, 48 h; summary of the method: as §1
Candida albicans [38] = experiment: Antifungal activity against Candida albicans ATCC 10231 after 48 hrs by CLSI broth microdilution method; details: ATCC 10231, 48 h; summary of the method: as §1
Candida albicans [39] = experiment: Antifungal activity against Candida albicans ATCC 76615 after 48 hrs by CLSI broth microdilution method; details: ATCC 76615, 48 h; summary of the method: as §1
Candida albicans [40] = experiment: Antifungal activity against Candida albicans ATCC 10261 after 48 hrs by CLSI broth microdilution method; details: ATCC 10261, 48 h; summary of the method: as §1

Work on `OC(Cn1cncn1)(Cn1cncn1)c1ccc(F)cc1F` [FLUCONAZOLE] yielded an MIC50 (Candida albicans [1]) of 0.5 µg/mL (≈ 1.63 µM), an MIC50 (Candida albicans [2]) of 1 µg/mL (≈ 3.27 µM) and an MIC50 (Candida albicans [3]) of 0.25 µg/mL (≈ 0.816 µM). The MIC50 (Pichia kudriavzevii [4]) was 16 µg/mL (≈ 52.2 µM), the MIC50 (Pichia kudriavzevii [5]) was 8 µg/mL (≈ 26.1 µM) and the MIC50 (Candida tropicalis [6]) was 4 µg/mL (≈ 13.1 µM). For the same compound, the MIC50 (Candida tropicalis [7]) was 1 µg/mL (≈ 3.27 µM), the MIC50 (Candida parapsilosis [8]) was 1 µg/mL (≈ 3.27 µM) and the MIC50 (Candida parapsilosis [9]) was 2 µg/mL (≈ 6.53 µM). The MIC50 (Nakaseomyces glabratus [10]) was 1 µg/mL (≈ 3.27 µM), the MIC50 (Nakaseomyces glabratus [11]) was 16 µg/mL (≈ 52.2 µM) and the MIC50 (Cryptococcus neoformans [12]) was 2 µg/mL (≈ 6.53 µM). For the same compound, the MIC50 (Cryptococcus neoformans [13]) was 2 µg/mL (≈ 6.53 µM), the MIC50 (Cryptococcus neoformans [14]) was 4 µg/mL (≈ 13.1 µM) and the MIC50 (Cryptococcus neoformans [15]) was 2 µg/mL (≈ 6.53 µM). It also gave an MIC50 (Cryptococcus neoformans [16]) of 1 µg/mL (≈ 3.27 µM), an MIC50 (Cryptococcus neoformans [17]) of 4 µg/mL (≈ 13.1 µM) and an MIC50 (Cryptococcus neoformans [18]) of 2 µg/mL (≈ 6.53 µM). The MIC50 (Cryptococcus neoformans [19]) was 1 µg/mL (≈ 3.27 µM), the MIC80 [20] was 16 µg/mL (≈ 52.2 µM) and the MIC80 [21] was 8 µg/mL (≈ 26.1 µM). For the same compound, the MIC80 [22] was 4 µg/mL (≈ 13.1 µM), the MIC80 [23] was 1 µg/mL (≈ 3.27 µM) and the MIC80 [24] was 2 µg/mL (≈ 6.53 µM). It also gave an MIC80 [25] of 8 µg/mL (≈ 26.1 µM), an MIC80 (Nannizzia gypsea [26]) of 16 µg/mL (≈ 52.2 µM) and an MIC80 (Nannizzia gypsea [27]) of 16 µg/mL (≈ 52.2 µM). For the same compound, the MIC80 (Nannizzia gypsea [28]) was 16 µg/mL (≈ 52.2 µM), the MIC50 (Candida albicans [29]) was 512 µg/mL (≈ 1670 µM) and the MIC50 (Candida albicans [30]) was 32 µg/mL (≈ 104 µM). For the same compound, the MIC50 (Nakaseomyces glabratus [31]) was 32 µg/mL (≈ 104 µM), the MIC50 (Nakaseomyces glabratus [32]) was 128 µg/mL (≈ 418 µM) and the MIC50 (Nakaseomyces glabratus [33]) was 16 µg/mL (≈ 52.2 µM). For the same compound, the MIC50 (Nakaseomyces glabratus [34]) was 32 µg/mL (≈ 104 µM), the MIC50 (Candida albicans [35]) was 16 µg/mL (≈ 52.2 µM) and the MIC50 (Candida albicans [36]) was 0.5 µg/mL (≈ 1.63 µM). It also gave an MIC50 (Candida albicans [37]) of 16 µg/mL (≈ 52.2 µM), an MIC50 (Candida albicans [38]) of 2 µg/mL (≈ 6.53 µM) and an MIC50 (Candida albicans [39]) of 0.5 µg/mL (≈ 1.63 µM). The MIC50 (Candida albicans [40]) was 4 µg/mL (≈ 13.1 µM).

— ChEMBL document CHEMBL3286116, “Synthesis, biological evaluation and structure-activity correlation study of a series of imidazol-based compounds as Candida albicans inhibitors” (Eur J Med Chem, 2014)
